Published values of several laboratories.
Compare with care: the assays were run in different laboratories. Values after ≈ are worked out from the molar mass of the structure shown.
Organism: Escherichia coli

SMILES | test | test system | conditions | measurement | value
Clc1ccc(-c2nc3ccccc3n2Cc2ccccc2)cc1 | microbial growth, broth dilution | ATCC25922 |  | MIC | 128 µg/mL (≈ 401 µM)
CC(C)Oc1c(NC(=O)c2ccc(NC(=O)[C@H](CC(N)=O)NC(=O)c3ccc(NC(=O)c4ccc(S(C)(=O)=O)cc4)cc3)cc2)ccc(C(=O)Nc2ccc(C(=O)O)cc2)c1O | microbial growth | DSM1116 |  | MIC | 2 µg/mL (≈ 2.31 µM)
O=C(Sc1cccccc1=O)c1ccc(C(F)(F)F)cc1 | microbial growth, broth dilution | ATCC35218 |  | MIC80 | 66.7 µM (≈ 20.7 µg/mL)
N=C(N)c1ccc(OCCS(=O)(=O)CCOc2ccc(C(=N)N)cc2)cc1 | microbial growth, broth dilution | BW25113 |  | MIC | > 200 µg/mL
c1cncc(-c2nc3ccccc3[nH]2)c1 | microbial growth, broth dilution | ATCC25922 |  | MIC | 64 µg/mL (≈ 328 µM)
COc1cc(C=Cc2cc(-c3ccccc3)nc(O)n2)ccc1O | microbial growth, disc diffusion | ATCC25922 | 500 µg/mL | inhibition zone | 19.7 mm
N=C(N)c1ccccc1OCc1ccc(COc2ccccc2C(=N)N)cc1 | microbial growth | BW25113 |  | MIC | > 200 µg/mL
COc1cc(C=CC(=O)CC(c2ccc([N+](=O)[O-])cc2)n2ccnc2)ccc1O (stereo not drawn) | microbial growth, disc diffusion | ATCC25922 | 250 µg/mL | inhibition zone | 7.67 mm
N=C(N)c1ccc(OCc2ccc3ccc(COc4ccc(C(=N)N)cc4)cc3c2)cc1 | microbial growth | BW25113 | 20 h | MIC | > 200 µg/mL
c1ccc2[nH]c(-c3ccncc3)nc2c1 | microbial growth, broth dilution | ATCC25922 |  | MIC | 128 µg/mL (≈ 656 µM)
CC(C)Oc1c(NC(=O)c2ccc(NC(=O)[C@H](CC(N)=O)NC(=O)c3ccc(NC(=O)c4ccc(C(F)(F)F)cc4)cc3)cc2)ccc(C(=O)Nc2ccc(C(=O)O)cc2)c1O | microbial growth | DSM1116 |  | MIC | 0.5 µg/mL (≈ 0.585 µM)
Cc1ccc(-n2cc(COc3cccc4cccnc34)nn2)cc1 | microbial growth, broth dilution | ATCC25922 |  | IC50 | 176 µg/mL
CCCc1ccsc1-c1ccc(O)c(O)c1 | microbial growth | AS19 | 10 h | IC50 | 15.4 µM
CCCCCCCCCC(=O)Oc1c(C)c(O)c(C(=O)/C=C/c2ccccc2)c(OC)c1C | microbial killing, broth dilution | ATCC25922 |  | MBC | > 5000 µg/mL
Cc1ccc(C(C)C)cc1OCc1cn(-c2ccccc2)nn1 | microbial growth, broth dilution | ATCC25922 |  | IC50 | 249 µg/mL
CC1(C)SC2C(NC(=O)C(NC(=O)C3=C(O)C(Cc4ccsc4)NC3=O)c3ccccc3)C(=O)N2C1C(=O)O (stereo not drawn) | microbial growth, well diffusion | BW25113 | 200 µM | inhibition zone | 10 mm
CC(C)Oc1c(NC(=O)c2ccc(NC(=O)[C@H](CC(N)=O)NC(=O)c3ccc(NC(=O)c4ccc(C#N)cc4)cc3)cc2)ccc(C(=O)N[C@@H]2CONC2=O)c1O | microbial growth | DSM1116 |  | MIC | > 64 µg/mL
CCCCCCCCCCCCCC(O)CC(O)CO (stereo not drawn) | microbial growth, broth dilution | ATCC35218 |  | IC50 | > 200 µg/mL
O=[N+]([O-])c1ccc(-c2nc3ccccc3n2Cc2ccccc2)cc1 | microbial growth, broth dilution | ATCC25922 |  | MIC | 64 µg/mL (≈ 194 µM)
CC(C)Oc1c(NC(=O)c2ccc(NC(=O)[C@H](CC(N)=O)NC(=O)c3ccc(NC(=O)c4ccc(C#N)cc4)cc3)cc2)ccc(C(=O)Nc2ccncc2)c1O | microbial growth | DSM1116 |  | MIC | > 64 µg/mL
CCCCCCCC(=O)Oc1c(C)c(O)c(C(=O)/C=C/c2ccccc2)c(OC)c1C | microbial killing, broth dilution | ATCC25922 |  | MBC | > 5000 µg/mL
N=C(N)c1ccc(OCCSCCOc2ccc(C(=N)N)cc2)cc1 | microbial growth, broth dilution | BW25113 |  | MIC | > 200 µg/mL
Oc1ccc(-c2ccsc2)cc1O | microbial growth | AS19 | 10 h | IC50 | 29.9 µM

SMILES | test | test system | conditions | measurement | value
COc1c(C)c(OC(C)=O)c(C)c(OC(C)=O)c1C(=O)/C=C/c1ccccc1 | microbial killing, broth dilution | ATCC25922 |  | MBC | > 5000 µg/mL
COc1ccc(-n2cc(COc3cccc4cccnc34)nn2)cc1 | microbial growth, broth dilution | ATCC25922 |  | IC50 | 376 µg/mL
O=C(N[C@H](CO)[C@H](O)c1ccc([N+](=O)[O-])cc1)C(Cl)Cl | microbial growth | ATCC25922 |  | MIC90 | 0.98 µg/mL (≈ 3.03 µM)
O=C(O)c1cn(C2CC2)c2cc(N3CCNCC3)c(F)cc2c1=O | microbial growth, broth dilution | ATCC25922 |  | IC50 | 0.125 µg/mL
O=C(O)c1cn(C2CC2)c2cc(N3CCNCC3)c(F)cc2c1=O | microbial growth | SG458 | 1000 µg/mL | inhibition zone | 28.5 mm
CC1(C)S[C@@H]2[C@H](NC(=O)[C@H](N)c3ccccc3)C(=O)N2[C@H]1C(=O)O | microbial growth, well diffusion | BW25113 | 200 µM | inhibition zone | 14 mm
COc1cc(C=Cc2cc(-c3ccc(N(C)C)cc3)nc(O)n2)ccc1O | microbial growth, disc diffusion | ATCC25922 | 500 µg/mL | inhibition zone | 11 mm
O=S(=O)(Oc1cccc2cccnc12)c1ccccc1 | microbial growth, broth dilution | ATCC25922 |  | IC50 | 277 µg/mL
Cc1ccc2nc(-c3ccco3)[nH]c2c1 | microbial growth, broth dilution | ATCC25922 |  | MIC | 128 µg/mL (≈ 646 µM)
CC(C)CC1NC(=O)C(C(=O)NC(C(=O)NC2C(=O)N3C2SC(C)(C)C3C(=O)O)c2ccccc2)=C1O (stereo not drawn) | microbial growth, well diffusion | BW25113 | 200 µM | inhibition zone | 9 mm
COc1c(C)c(OC(C)=O)c(C)c(O)c1C(=O)/C=C/c1ccccc1 | microbial killing, broth dilution | ATCC25922 |  | MBC | > 5000 µg/mL
Cc1ccc(C(C)C)cc1OCc1cn(-c2ccc([N+](=O)[O-])cc2)nn1 | microbial growth, broth dilution | ATCC25922 |  | IC50 | 532 µg/mL
N=C(N)c1cccc(OCc2ccc(COc3cccc(C(=N)N)c3)cc2)c1 | microbial growth, broth dilution | ATCC25922 |  | MIC | 200 µg/mL (≈ 534 µM)
COc1ccc(-n2cc(COc3cc(C(C)C)ccc3C)nn2)cc1 | microbial growth, broth dilution | ATCC25922 |  | IC50 | 320 µg/mL
O=C(N/N=C/c1ccc([N+](=O)[O-])o1)c1ccc(O)cc1 | microbial growth | ATCC25922 |  | MIC90 | 0.49 µg/mL (≈ 1.78 µM)
Cc1ccc(-n2cc(COC3=CC(=O)c4ccccc4C3=O)nn2)cc1 | microbial growth, broth dilution | ATCC25922 |  | IC50 | 224 µg/mL
CC(C)c1ccc(O)c(=O)cc1 | microbial growth, broth dilution | ATCC35218 |  | MIC80 | 58.1 µM (≈ 9.54 µg/mL)
COc1c(N2C[C@@H]3CCCN[C@@H]3C2)c(F)cc2c(=O)c(C(=O)O)cn(C3CC3)c12 | microbial growth | ATCC25922 |  | MIC90 | 0.06 µg/mL (≈ 0.149 µM)
O=c1cccccc1SSc1cccccc1=O | microbial growth, broth dilution | ATCC35218 |  | MIC80 | 19.8 µM (≈ 5.43 µg/mL)
N=C(N)c1ccc(OCCCCCCCCOc2ccc(C(=N)N)cc2)cc1 | microbial growth | BW25113 |  | MIC | 50 µg/mL (≈ 131 µM)
COc1c(C)c(OS(=O)(=O)c2ccc3ccccc3c2)c(C)c(OS(=O)(=O)c2ccc3ccccc3c2)c1C(=O)/C=C/c1ccccc1 | microbial killing, broth dilution | ATCC25922 |  | MBC | > 5000 µg/mL
O=[N+]([O-])c1ccc(-c2nc3ccccc3[nH]2)cc1 | microbial growth, broth dilution | ATCC25922 |  | MIC | 128 µg/mL (≈ 535 µM)
